Test results from ChEMBL document CHEMBL3797085, “Structure-Based Design and Synthesis of Novel Inhibitors Targeting HDAC8 from Schistosoma mansoni for the Treatment of Schistosomiasis” (J Med Chem, 2016).

Tests used:
[1] = Cytotoxicity against HEK293 cells assessed as cell viability at 50 uM after 24 hrs by Alamar Blue assay relative to control; type: cell-based; details: human, read-out: Activity
In short: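 AlamarBlue added after 24 h, incubated a further 21 h; resorufin fluorescence ex 560/em 590 nm. Triplicates; viability relative to untreated cells; daunorubicin positive control.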

Schistosoma mansoni [2] = experiment: Antiparasitic activity against schistosomula stage of Schistosoma mansoni assessed as parasite viability at 10 uM after 48 hrs by Alamar Blue assay relative to control; type: functional
In short: (§1)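 Mechanically transformed S. mansoni schistosomula, 100 per well, in Medium 199 with 10% FCS, penicillin, streptomycin and rifampicin, held 3 h at 37°C/5% CO2 before use. […] Resazurin added at 48 h; fluorescence (ex 530/em 590 nm) read 24 h later, corrected for drug-medium background. Ethanol-killed larvae as dead control. Triplicate wells, two biological replicates.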

Histone deacetylase 1 = Histone deacetylase 1 (Homo sapiens, UniProt Q13547); experiment: Inhibition of recombinant human HDAC1 using Cbz-(Ac)Lys-AMC as substrate preincubated for 90 mins followed by trypsin addition measured after 20 mins by fluorescence assay
Histone deacetylase 8 [3] = biological target: T1, Histone deacetylase 8 (Homo sapiens, UniProt Q9BY41); experiment: Inhibition of recombinant human HDAC8 using Fluor de Lys as substrate preincubated for 90 mins followed by BML-KI176 addition measured after 45 mins by fluorescence assay
T1 sequence (Q9BY41 whole entry): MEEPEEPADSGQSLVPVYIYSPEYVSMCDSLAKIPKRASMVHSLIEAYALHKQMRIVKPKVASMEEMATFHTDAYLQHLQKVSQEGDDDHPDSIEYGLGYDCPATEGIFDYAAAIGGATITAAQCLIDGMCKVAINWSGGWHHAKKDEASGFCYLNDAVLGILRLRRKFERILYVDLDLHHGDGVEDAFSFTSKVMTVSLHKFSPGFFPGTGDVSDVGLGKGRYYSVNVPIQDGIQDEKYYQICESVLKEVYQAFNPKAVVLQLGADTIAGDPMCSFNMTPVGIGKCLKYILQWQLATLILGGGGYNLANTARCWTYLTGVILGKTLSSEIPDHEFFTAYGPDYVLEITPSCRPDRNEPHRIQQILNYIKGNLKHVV

[4] = biological target: T2, Protein deacetylase HDAC6 (Homo sapiens, UniProt Q9UBN7); experiment: Inhibition of recombinant human HDAC6 using Cbz-(Ac)Lys-AMC as substrate preincubated for 90 mins followed by trypsin addition measured after 20 mins by fluorescence assay
T2 sequence (Q9UBN7 whole entry): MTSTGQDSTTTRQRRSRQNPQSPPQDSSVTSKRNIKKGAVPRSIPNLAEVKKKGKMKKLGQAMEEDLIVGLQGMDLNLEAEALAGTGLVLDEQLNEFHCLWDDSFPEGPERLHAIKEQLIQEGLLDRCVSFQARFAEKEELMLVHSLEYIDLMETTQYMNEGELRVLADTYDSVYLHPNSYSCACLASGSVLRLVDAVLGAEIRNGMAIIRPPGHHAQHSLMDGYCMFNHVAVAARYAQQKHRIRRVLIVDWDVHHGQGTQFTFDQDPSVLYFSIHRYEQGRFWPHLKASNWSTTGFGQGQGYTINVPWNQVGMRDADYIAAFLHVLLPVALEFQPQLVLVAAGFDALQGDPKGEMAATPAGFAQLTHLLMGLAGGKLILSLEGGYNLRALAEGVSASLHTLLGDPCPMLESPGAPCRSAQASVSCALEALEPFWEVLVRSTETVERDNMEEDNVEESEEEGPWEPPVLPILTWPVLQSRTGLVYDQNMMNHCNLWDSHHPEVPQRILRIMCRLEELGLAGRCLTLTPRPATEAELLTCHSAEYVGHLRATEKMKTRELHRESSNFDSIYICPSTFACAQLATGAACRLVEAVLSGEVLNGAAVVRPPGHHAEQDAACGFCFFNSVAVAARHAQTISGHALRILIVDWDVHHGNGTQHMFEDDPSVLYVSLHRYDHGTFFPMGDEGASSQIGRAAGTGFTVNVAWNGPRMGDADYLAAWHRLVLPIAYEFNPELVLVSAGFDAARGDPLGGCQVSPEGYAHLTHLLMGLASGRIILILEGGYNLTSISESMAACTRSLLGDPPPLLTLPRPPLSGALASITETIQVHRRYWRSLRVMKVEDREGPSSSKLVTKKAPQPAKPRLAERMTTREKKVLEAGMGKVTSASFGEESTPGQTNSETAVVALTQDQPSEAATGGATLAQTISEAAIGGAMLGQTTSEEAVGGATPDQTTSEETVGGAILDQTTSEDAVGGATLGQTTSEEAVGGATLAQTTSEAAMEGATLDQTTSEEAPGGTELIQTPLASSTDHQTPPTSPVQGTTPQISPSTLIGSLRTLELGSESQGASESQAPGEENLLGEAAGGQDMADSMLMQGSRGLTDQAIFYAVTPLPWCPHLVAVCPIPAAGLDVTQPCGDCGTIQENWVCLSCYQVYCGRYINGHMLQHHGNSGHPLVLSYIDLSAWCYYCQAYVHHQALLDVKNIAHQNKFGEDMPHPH

Histone deacetylase 8 [5] = biological target: T3, Histone deacetylase 8 (Schistosoma mansoni, UniProt A5H660); experiment: Inhibition of recombinant Schistosoma mansoni HDAC8 expressed in Escherichia coli using Fluor de Lys as substrate preincubated for 90 mins followed by BML-KI176 addition measured after 45 mins by fluorescence assay
T3 sequence (A5H660 whole entry): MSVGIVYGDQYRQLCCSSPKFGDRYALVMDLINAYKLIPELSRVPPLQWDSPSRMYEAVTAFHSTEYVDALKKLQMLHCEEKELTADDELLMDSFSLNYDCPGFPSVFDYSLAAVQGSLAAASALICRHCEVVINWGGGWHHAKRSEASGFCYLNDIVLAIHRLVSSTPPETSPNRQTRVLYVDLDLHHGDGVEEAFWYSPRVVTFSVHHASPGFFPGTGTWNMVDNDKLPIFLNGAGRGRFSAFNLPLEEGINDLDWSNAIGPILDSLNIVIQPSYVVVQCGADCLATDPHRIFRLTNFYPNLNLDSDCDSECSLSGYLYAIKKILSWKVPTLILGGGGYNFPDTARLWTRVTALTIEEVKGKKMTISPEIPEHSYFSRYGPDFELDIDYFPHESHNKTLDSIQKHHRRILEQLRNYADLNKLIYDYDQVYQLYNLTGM
In short: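 smHDAC8 produced in E. coli. Fluor de Lys kit: compound, Fluor de Lys-HDAC8 substrate (50 µM) and enzyme incubated 90 min at 37°C, then Developer II for 45 min at 30°C. Reaction stopped with trichostatin A (2 µM). Fluorescence read at ex 390/em 460 nm. IC50 given as mean ± S.E.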

Schistosoma mansoni [6] = experiment: Antiparasitic activity against schistosomula stage of Schistosoma mansoni assessed as parasite viability at 20 uM after 48 hrs by Alamar Blue assay relative to control; type: functional; in short: as §1

Histone deacetylase 1, sequence (Q13547 whole entry): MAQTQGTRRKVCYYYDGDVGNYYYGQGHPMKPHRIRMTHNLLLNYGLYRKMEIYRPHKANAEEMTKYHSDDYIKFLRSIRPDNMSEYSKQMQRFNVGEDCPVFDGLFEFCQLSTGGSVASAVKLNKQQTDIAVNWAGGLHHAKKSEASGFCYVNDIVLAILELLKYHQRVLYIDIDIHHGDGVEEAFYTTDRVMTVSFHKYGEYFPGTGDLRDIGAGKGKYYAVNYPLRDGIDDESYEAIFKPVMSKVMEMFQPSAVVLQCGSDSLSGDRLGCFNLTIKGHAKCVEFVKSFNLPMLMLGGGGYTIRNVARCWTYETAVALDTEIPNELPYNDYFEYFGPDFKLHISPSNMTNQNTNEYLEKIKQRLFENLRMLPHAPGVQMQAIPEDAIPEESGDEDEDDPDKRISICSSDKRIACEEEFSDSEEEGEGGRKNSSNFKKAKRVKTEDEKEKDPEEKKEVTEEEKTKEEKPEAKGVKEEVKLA

Row | SMILES | viability at 24 h, 50 µM [1] [%] | Activity (Schistosoma mansoni [2]) [%] | IC50 (Histone deacetylase 1; read-out: IC50) [nM] | IC50 (Histone deacetylase 8 [3]; read-out: IC50) [nM] | IC50 ([4]; read-out: IC50) [nM] | IC50 (Histone deacetylase 8 [5]; read-out: IC50) [nM] | Activity (Schistosoma mansoni [6]) [%] | IC50 (Histone deacetylase 1) | IC50 (Histone deacetylase 8 [3]) | IC50 [4] | IC50 (Histone deacetylase 8 [5])
1 | COc1ccc(C(=O)NO)cc1NC(=O)c1ccccc1 | 67.3 | 77.4 | 2300 | 88.3 | 2500 | 190 | 74.8 |  |  |  | 
2 | COc1ccc(C(=O)NO)cc1S(=O)(=O)Nc1ccc(C)cc1 | 80.2 | 77.7 | 20000 | 19.8 | 2400 | 485 | 73.8 |  |  |  | 
3 | O=C(NO)c1cccc(NC(=O)c2ccccc2)c1 |  | 79.2 |  | 582 |  | 468 | 75.6 |  |  |  | 
4 | CCOc1ccc(C(=O)Nc2cc(C(=O)NO)ccc2OC)cc1 | 87.7 |  | 4400 | 438 | 1000 | 305 |  |  |  |  | 
5 | COc1ccc(C(=O)O)cc1NC(=O)c1ccc(-c2ccccc2)cc1 |  |  |  |  |  |  |  | Not Active | Not Active | Not Active | Not Active
6 | Cc1ccc(C(=O)NO)cc1NC(=O)c1ccccc1 | 71.2 | 82.9 | 8400 | 204 | 900 | 116 | 72.4 |  |  |  | 
7 | COc1ccc(Cn2ccc3ccc(C(=O)NO)cc32)cc1 |  | 70.6 |  |  |  | 436 | 62.3 |  |  |  | 
8 | O=C1CCSc2ccc(C(=O)NO)cc2N1 |  |  | 9800 | 620 | 1300 | 1220 |  |  |  |  | 
9 | O=C(NO)c1ccc(Cl)c(NC(=O)c2ccc([N+](=O)[O-])cc2)c1 | 79.1 | 85.3 |  |  |  | 394 | 68.1 |  |  |  | 
10 | O=C(C1CCCCC1)N1CC(=O)N2CCc3ccccc3C2C1 (stereo not drawn) [PRAZIQUANTEL] |  | 92 |  |  |  |  | 89 |  |  |  | 
11 | O=C(NO)c1ccc(Cl)c(NC(=O)c2ccc(Cl)cc2Cl)c1 | 70.4 | 72.5 | 31600 | 1180 | 800 | 191 | 59.3 |  |  |  | 
12 | O=C(NO)c1ccc(Cl)c(NC(=O)c2ccc(Oc3ccccc3)cc2)c1 |  |  | 8500 | 1080 | 150 | 979 |  |  |  |  | 
13 | O=C(NO)c1ccc(Cl)c(NC(=O)c2ccccc2)c1 | 72.2 | 84.7 | 11600 | 120 | 120 | 67 |  |  |  |  | 
14 | O=C(NO)c1ccc(Cl)c(NC(=O)c2cccc(Oc3ccccc3)c2)c1 | 62 | 62.9 | 6400 | 449 | 300 | 396 | 55 |  |  |  | 
15 | O=C(NO)c1ccc(Cl)c(NC(=O)c2cccc(OCc3ccccc3)c2)c1 | 74.4 | 73.8 | 9400 | 214 | 1500 | 378 | 68.6 |  |  |  | 
16 | O=C(NO)c1cccc(N(Cc2ccccc2)Cc2ccccc2)c1 | 7.7 | 77.9 | 42300 | 2190 | 8600 | 9290 | 74.6 |  |  |  | 
17 | O=C(NO)c1ccc(Cl)c(NC(=O)c2ccc(Cl)cc2)c1 | 81.6 | 71.8 | 3800 | 292 | 90 | 235 | 49.3 |  |  |  | 
18 | COc1ccc(C(=O)NO)cc1OCc1ccccc1 |  |  |  |  |  | 268 |  |  |  |  | 
19 | CC1Sc2ccc(C(=O)NO)cc2NC1=O (stereo not drawn) |  |  | 27500 | 970 | 3600 | 1480 |  |  |  |  | 
20 | O=C(NO)c1ccc(Br)c(NC(=O)c2ccccc2)c1 | 64.3 | 70.8 | 7400 | 191 | 150 | 150 | 63.1 |  |  |  | 
21 | CC(C)Oc1ccc(C(=O)NO)cc1NC(=O)c1ccccc1 | 129 | 75 | 3600 | 29 | 2600 | 220 | 68.7 |  |  |  | 
22 | COC(=O)c1ccc(OC)c(NC(=O)c2ccc(-c3ccccc3)cc2)c1 | 47.2 |  |  |  |  |  |  | Not Active | Not Active | Not Active | Not Active
23 | CCOc1ccc(C(=O)NO)cc1NC(=O)c1ccccc1 | 70.4 | 89.7 | 4600 | 172 | 1300 | 129 |  |  |  |  | 
24 | O=C(NO)c1ccc2ccccc2n1 | 73.3 | 95.6 |  | 582 |  | 8200 |  |  |  |  | 
25 | O=C(NO)c1cccc(NC2CCCCC2)c1 | 70.7 | 82.7 | 130000 | 830 |  | 3630 |  |  |  |  | 
26 | COc1ccc(C(=O)NO)cc1NC(=O)c1ccc(Cl)cc1 | 92.6 |  | 2900 | 240 | 900 | 146 |  |  |  |  | 
27 | CCCOc1ccc(C(=O)NO)cc1NC(=O)c1ccccc1 | 97.4 |  |  |  |  | 267 |  |  |  |  | 
28 | Cc1ccc(C(=O)NO)cc1NC(=O)c1ccc2ccccc2n1 |  | 74.9 | 2700 | 30.3 | 90 | 96.1 | 59.4 |  |  |  | 
29 | COc1ccc(C(=O)NO)cc1NC(=O)c1cccc(-c2ccccc2)c1 | 76.2 | 58.8 |  |  |  | 290 | 57 |  |  |  | 
